Experimental data taken from ChEMBL document CHEMBL1134346, “Labeling and evaluation of N-[11C]methylated quinoline-2-carboxamides as potential radioligands for visualization of peripheral benzodiazepine receptors” (J Med Chem, 2001).

These compounds were tested against Translocator protein (Rattus norvegicus) (UniProt P16257) (assay: Tissue (blood) concentration of radioactivity at 30 min post-injection into Albino male CD rats after pretreatment with cold PK 11195.). Settings: not given.
Type: functional, tissue-based
Procedure, shortened: (§1)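 Separate groups of five rats received tail-vein PK 11195 (1.4-1.6 mg; 5 mg/kg) in 30 µL DMSO:EtOH 1:1, or vehicle alone, immediately before iv radioligand (90-170 µCi in saline, 0.9-1 Ci/µmol). Rats were decapitated at 30 min and tissues gamma-counted; values are %I.D./g.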

Sequence of Translocator protein (Rattus norvegicus) (P16257 whole entry, looked up): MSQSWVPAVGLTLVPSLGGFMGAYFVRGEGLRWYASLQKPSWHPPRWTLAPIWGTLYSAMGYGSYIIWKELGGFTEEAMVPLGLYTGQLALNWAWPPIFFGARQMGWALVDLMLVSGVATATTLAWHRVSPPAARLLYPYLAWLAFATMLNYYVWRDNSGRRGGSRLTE

| Structure (SMILES) | I.D./g |
| --- | --- |
| CCC(C)N(C)C(=O)c1nc2ccccc2c(-c2ccccc2)c1C (stereo not given) | < 0.06% |

Species on record: Rattus norvegicus
Experiment: Tissue (cortex) concentration of radioactivity at 30 min post-injection into Albino male CD rats with vehicle.
Type: ADME, organism-based
Settings: in vivo, 0.5 h
Procedure, shortened: as §1

| Structure (SMILES) | I.D./g |
| --- | --- |
| CCC(C)N(C)C(=O)c1nc2ccccc2c(-c2ccccc2)c1C (stereo not given) | 0.05% |

Species on record: Rattus norvegicus
Experiment: Tissue (liver) concentration of radioactivity at 30 min post-injection into Albino male CD rats with vehicle.
Type: ADME, organism-based
Settings: in vivo, 0.5 h
Procedure, shortened: as §1

| Structure (SMILES) | I.D./g |
| --- | --- |
| CCC(C)N(C)C(=O)c1nc2ccccc2c(-c2ccccc2)c1C (stereo not given) | 0.3% |

Each compound was assayed against Translocator protein (Rattus norvegicus) (UniProt P16257) (assay: Tissue (lung) concentration of radioactivity at 30 min post-injection into Albino male CD rats after pretreatment with cold PK 11195.). Settings: not given.
Type: functional
Procedure, shortened: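 Blocking study in male albino CD rats, five per group. Immediately before the 11C radioligand (in saline, i.v. tail vein), rats received 30 µL tail-vein PK 11195 (5 mg/kg; 1.4-1.6 mg) in DMSO:EtOH 1:1, or vehicle. Rats were decapitated at 30 min. Tissues were dissected, washed, gamma-counted and weighed as in the biodistribution study. Results are %I.D./g.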

| Structure (SMILES) | I.D./g |
| --- | --- |
| CCC(C)N(C)C(=O)c1nc2ccccc2c(-c2ccccc2)c1C (stereo not given) | < 0.14% |

Species on record: Rattus norvegicus
Experiment: Tissue (cerebellum) distribution in Albino male CD rats after 5 minutes expressed as percent of injected dose per gram of organ.
Type: ADME, organism-based
Settings: in vivo
Procedure, shortened: (§2)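 Radioligand given in saline into tail vein of male albino CD rats (225-250 g); 100-200 µCi per animal, 1-2 Ci/µmol at injection depending on radioligand. Three rats per time point were decapitated under light ether anaesthesia. Blood, plasma, brain regions and washed organs were weighed and gamma-counted. Uptake is %I.D./g tissue, mean ± SD.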

| Structure (SMILES) | I.D./g |
| --- | --- |
| CCC(C)N(C)C(=O)c1nc2ccccc2c(-c2ccccc2)c1C (stereo not given) | 0.13% |

Species on record: Rattus norvegicus
Experiment: Tissue (intestine) distribution in Albino male CD rats after 5 minutes expressed as percent of injected dose per gram of organ.
Type: ADME, organism-based
Settings: in vivo
Procedure, shortened: as §2

| Structure (SMILES) | I.D./g |
| --- | --- |
| CCC(C)N(C)C(=O)c1nc2ccccc2c(-c2ccccc2)c1C (stereo not given) | 0.25% |

Species on record: Rattus norvegicus
Experiment: Tissue (pituitary) distribution in Albino male CD rats after 30 minutes expressed as percent of injected dose per gram of organ.
Type: ADME, organism-based, Pituitary gland
Settings: in vivo, 0.5 h
Procedure, shortened: (§3)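 Male albino CD rats (225-250 g) received the 11C-labelled radioligand in saline by tail-vein injection. Three rats per time point were decapitated under light ether anaesthesia at 5, 15, 30, 60 or 90 min. Blood was collected heparinized and plasma separated by centrifugation. The pituitary was dissected from the brain. Lung, liver (three-lobe pieces) and right deltoid muscle were sampled, washed in cold saline, gamma-counted and weighed. Results are %I.D./g.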

| Structure (SMILES) | I.D./g |
| --- | --- |
| CCC(C)N(C)C(=O)c1nc2ccccc2c(-c2ccccc2)c1C (stereo not given) | 0.24% |

Species on record: Rattus norvegicus
Experiment: Tissue (blood) distribution in Albino male CD rats after 90 minutes expressed as percent of injected dose per gram of organ.
Type: ADME, organism-based
Settings: in vivo, 1.5 h
Procedure, shortened: as §2

| Structure (SMILES) | I.D./g |
| --- | --- |
| CCC(C)N(C)C(=O)c1nc2ccccc2c(-c2ccccc2)c1C (stereo not given) | 0.03% |

Species on record: Rattus norvegicus
Experiment: Tissue (plasma) distribution in Albino male CD rats after 30 minutes expressed as percent of injected dose per gram of organ.
Type: ADME, organism-based
Settings: in vivo, 0.5 h
Procedure, shortened: as §3

| Structure (SMILES) | I.D./g |
| --- | --- |
| CCC(C)N(C)C(=O)c1nc2ccccc2c(-c2ccccc2)c1C (stereo not given) | 0.03% |

Species on record: Rattus norvegicus
Experiment: Tissue (adrenal gland) distribution in Albino male CD rats after 15 minutes expressed as percent of injected dose per gram of organ.
Type: ADME, organism-based
Settings: in vivo, 0.25 h
Procedure, shortened: as §2

| Structure (SMILES) | I.D./g |
| --- | --- |
| CCC(C)N(C)C(=O)c1nc2ccccc2c(-c2ccccc2)c1C (stereo not given) | 1.38% |

Species on record: Rattus norvegicus
Experiment: Tissue (heart) distribution in Albino male CD rats after 15 minutes expressed as percent of injected dose per gram of organ.
Type: ADME, organism-based
Settings: in vivo, 0.25 h
Procedure, shortened: as §2

| Structure (SMILES) | I.D./g |
| --- | --- |
| CCC(C)N(C)C(=O)c1nc2ccccc2c(-c2ccccc2)c1C (stereo not given) | 0.8% |

Species on record: Rattus norvegicus
Experiment: Tissue (pituitary) distribution in Albino male CD rats after 5 minutes expressed as percent of injected dose per gram of organ.
Type: ADME, organism-based, Pituitary gland
Settings: in vivo
Procedure, shortened: as §3

| Structure (SMILES) | I.D./g |
| --- | --- |
| CCC(C)N(C)C(=O)c1nc2ccccc2c(-c2ccccc2)c1C (stereo not given) | 0.22% |

Species on record: Rattus norvegicus
Experiment: Tissue (plasma) distribution in Albino male CD rats after 5 minutes expressed as percent of injected dose per gram of organ.
Type: ADME, organism-based
Settings: in vivo
Procedure, shortened: as §3

| Structure (SMILES) | I.D./g |
| --- | --- |
| CCC(C)N(C)C(=O)c1nc2ccccc2c(-c2ccccc2)c1C (stereo not given) | 0.12% |

Each compound was assayed against Translocator protein (Rattus norvegicus) (UniProt P16257) (assay: Tissue (liver) concentration of radioactivity at 30 min post-injection into Albino male CD rats after pretreatment with cold PK 11195.). Settings: not given.
Type: functional, tissue-based
Procedure, shortened: as §1

| Structure (SMILES) | I.D./g |
| --- | --- |
| CCC(C)N(C)C(=O)c1nc2ccccc2c(-c2ccccc2)c1C (stereo not given) | < 0.56% |

Species on record: Rattus norvegicus
Experiment: Tissue (adrenal gland) distribution in Albino male CD rats after 90 minutes expressed as percent of injected dose per gram of organ.
Type: ADME, organism-based
Settings: in vivo, 1.5 h
Procedure, shortened: as §2

| Structure (SMILES) | I.D./g |
| --- | --- |
| CCC(C)N(C)C(=O)c1nc2ccccc2c(-c2ccccc2)c1C (stereo not given) | 1.8% |

Species on record: Rattus norvegicus
Experiment: Tissue (muscle) distribution in Albino male CD rats after 60 minutes expressed as percent of injected dose per gram of organ.
Type: ADME, organism-based
Settings: in vivo, 1 h
Procedure, shortened: as §3

| Structure (SMILES) | I.D./g |
| --- | --- |
| CCC(C)N(C)C(=O)c1nc2ccccc2c(-c2ccccc2)c1C (stereo not given) | 0.12% |

Species on record: Rattus norvegicus
Experiment: Tissue (pituitary) distribution in Albino male CD rats after 15 minutes expressed as percent of injected dose per gram of organ.
Type: ADME, organism-based, Pituitary gland
Settings: in vivo, 0.25 h
Procedure, shortened: as §3

| Structure (SMILES) | I.D./g |
| --- | --- |
| CCC(C)N(C)C(=O)c1nc2ccccc2c(-c2ccccc2)c1C (stereo not given) | 0.2% |

Species on record: Rattus norvegicus
Experiment: Tissue (plasma) distribution in Albino male CD rats after 90 minutes expressed as percent of injected dose per gram of organ.
Type: ADME, organism-based
Settings: in vivo, 1.5 h
Procedure, shortened: as §3

| Structure (SMILES) | I.D./g |
| --- | --- |
| CCC(C)N(C)C(=O)c1nc2ccccc2c(-c2ccccc2)c1C (stereo not given) | 0.02% |

Species on record: Rattus norvegicus
Experiment: Tissue (intestine) distribution in Albino male CD rats after 30 minutes expressed as percent of injected dose per gram of organ.
Type: ADME, organism-based
Settings: in vivo, 0.5 h
Procedure, shortened: as §2

| Structure (SMILES) | I.D./g |
| --- | --- |
| CCC(C)N(C)C(=O)c1nc2ccccc2c(-c2ccccc2)c1C (stereo not given) | 0.4% |

Species on record: Rattus norvegicus
Experiment: Tissue (spleen) distribution in Albino male CD rats after 60 minutes expressed as percent of injected dose per gram of organ.
Type: ADME, organism-based
Settings: in vivo, 1 h

| Structure (SMILES) | I.D./g |
| --- | --- |
| CCC(C)N(C)C(=O)c1nc2ccccc2c(-c2ccccc2)c1C (stereo not given) | 1.25% |
